In data set [1] the test system is Pseudomonas aeruginosa. Kind of data set: Antimicrobial activity against Pseudomonas aeruginosa CP204. The data set is classed as functional. In outline: (§1)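 Microtiter broth dilution in brain heart infusion (BHI). Cells were grown overnight at 37°C in BHI broth and diluted in the same medium. Serial peptide dilutions were inoculated to a final 5 x 10^5 CFU/ml and incubated at 37°C for 24 h. The MIC is the lowest peptide concentration that inhibited growth.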

The subject of data set [2] is Pseudomonas aeruginosa. Briefly: Antimicrobial activity against Pseudomonas aeruginosa PA14. The data set is classed as functional. In outline:
as §1

Data set [3] deals with Pseudomonas aeruginosa. Kind of data set: Antimicrobial activity against Pseudomonas aeruginosa PAK. Format: functional. In outline: as §1
Data set [4] in a line: Toxicity against human erythrocytes assessed as increase in hemolytic activity after 18 hrs relative to V13KL peptide. Format: cell-based. The conditions noted are these: erythrocyte.
Data set [5] has as its system Pseudomonas aeruginosa. Briefly: Antimicrobial activity against Pseudomonas aeruginosa WR5. Format: functional. In short, it runs like this: as §1
The nature of data set [6]: Toxicity against human erythrocytes assessed as hemolysis after 18 hrs. Format: cell-based. The conditions noted are these: erythrocyte. In outline: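 Unlysed cells were removed by centrifugation (800 x g), and hemoglobin release was read at 570 nm. The MHC is the maximal concentration causing no hemolysis. Control was 1% erythrocytes without peptide.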
Data set [7] concerns Pseudomonas aeruginosa. Briefly: Antimicrobial activity against Pseudomonas aeruginosa PAO1. The data set is classed as functional. In short, it runs like this: as §1
Data set [8] deals with Pseudomonas aeruginosa. Kind of data set: Antimicrobial activity against Pseudomonas aeruginosa M2. The data set is classed as functional. In short, it runs like this:
as §1

A short description of data set [9]: Toxicity against human erythrocytes assessed as hemolysis at 500 ug/ml after 18 hrs. Conditions: erythrocyte.

≈ marks a conversion by molar mass, not a printed value.

One may read the MIC as the least concentration at which growth counts as inhibited. High values mean weaker potency, low ones greater potency. As for `CC[C@H](C)[C@H](NC(=O)[C@H](CC(C)C)NC(=O)[C@H](CCCCN)NC(=O)[C@H](CC(C)C)NC(=O)[C@H](C)NC(=O)[C@@H](NC(=O)[C@H](Cc1c[nH]cn1)NC(=O)[C@H](CC(C)C)NC(=O)[C@@H](NC(=O)[C@@H](NC(=O)[C@H](CCCCN)NC(=O)[C@H](CCCCN)NC(=O)[C@H](CC(C)C)NC(=O)[C@H](CO)NC(=O)[C@H](CCCCN)NC(=O)[C@H](Cc1ccccc1)NC(=O)[C@@H](NC(=O)[C@H](CCCCN)NC(=O)[C@H](CC(C)C)NC(=O)[C@H](Cc1ccccc1)NC(=O)[C@H](CO)NC(=O)[C@H](CCCCN)NC(=O)[C@H](Cc1c[nH]c2ccccc12)NC(=O)[C@H](CCCCN)NC(C)=O)[C@@H](C)O)[C@@H](C)O)C(C)C)[C@@H](C)O)C(=O)N[C@@H](CO)C(=O)N[C@@H](CO)C(N)=O`, the MIC in data set [1] amounted to 7.8 µg/mL (≈ 2.54 µM); in data set [2] it was 62.5 µg/mL (≈ 20.3 µM); in data set [3] it was 15.6 µg/mL (≈ 5.07 µM); in data set [5] it was 250 µg/mL (≈ 81.3 µM); in [7], 15.6 µg/mL (≈ 5.07 µM); in [8] it was 31.3 µg/mL (≈ 10.2 µM). Further, in data set [4], the Activity amounted to 16. Further, the “Maximal concentration causing no hemolysis (MHC)” value in data set [6] is 15.6 µg/mL.

Consider `CC[C@H](C)[C@H](NC(=O)[C@H](C)NC(=O)[C@H](CCCCN)NC(=O)[C@H](CC(C)C)NC(=O)[C@H](C)NC(=O)[C@@H](NC(=O)[C@H](Cc1c[nH]cn1)NC(=O)[C@H](CC(C)C)NC(=O)[C@@H](NC(=O)[C@@H](NC(=O)[C@H](CCCCN)NC(=O)[C@H](CCCCN)NC(=O)[C@H](CC(C)C)NC(=O)[C@H](CO)NC(=O)[C@H](CCCCN)NC(=O)[C@H](Cc1ccccc1)NC(=O)[C@@H](NC(=O)[C@H](CCCCN)NC(=O)[C@H](CC(C)C)NC(=O)[C@H](Cc1ccccc1)NC(=O)[C@H](CO)NC(=O)[C@H](CCCCN)NC(=O)[C@H](Cc1c[nH]c2ccccc12)NC(=O)[C@H](CCCCN)NC(C)=O)[C@@H](C)O)[C@@H](C)O)C(C)C)[C@@H](C)O)C(=O)N[C@@H](CO)C(=O)N[C@@H](CO)C(N)=O`, for which the MIC in data set [1] amounted to 15.6 µg/mL (≈ 5.14 µM); in data set [2], 31.3 µg/mL (≈ 10.3 µM); in data set [3] it was 31.3 µg/mL (≈ 10.3 µM); in data set [5] it was 62.5 µg/mL (≈ 20.6 µM); in data set [7], 15.6 µg/mL (≈ 5.14 µM); in [8] it was 15.6 µg/mL (≈ 5.14 µM). For the same compound, the Activity in data set [4] is reported as 8. In addition, the “Maximal concentration causing no hemolysis (MHC)” value in data set [6] was 31.3 µg/mL.

Turning to “Ac-KWKSFAKTFKSAKKTVLHTALKAISS-NH2 [listing 1 of 2 here]”, the Activity in data set [4] was 0.3. For the same compound, the “Maximal concentration causing no hemolysis (MHC)” value in data set [6] was found to be 1000 µg/mL.

With “Ac-KWKSFLKTFKSAKKTVLHTALKLISS-NH2 [listing 1 of 2 here]”, the MIC in [1] amounted to 15.6 µg/mL; in [2], 31.3 µg/mL; in [3], 62.5 µg/mL; in data set [5], 62.5 µg/mL; in data set [7] it was 31.3 µg/mL; in data set [8], 31.3 µg/mL.

As to Ac-KWKSFAKTFKSAKKTVLHTAAKAISS-NH2, the MIC in [1] was > 500 µg/mL; in data set [2] it was > 500 µg/mL; in data set [3], > 500 µg/mL; in [5], > 500 µg/mL; in data set [7], 500 µg/mL; in [8] it was > 500 µg/mL. For the same compound, the Activity in data set [4] came to 0.3. In data set [6], the “Maximal concentration causing no hemolysis (MHC)” value worked out at 1000 µg/mL.

As to “Ac-KWKSFAKTFKSAKKTVLHTALKAISS-NH2 [listing 2 of 2 here]”, the minimum inhibitory concentration (MIC) in [1] worked out at 125 µg/mL; in data set [2], 500 µg/mL; in data set [3] it was 250 µg/mL; in data set [5] it was 250 µg/mL; in [7], 125 µg/mL; in [8] it was 250 µg/mL.

“Ac-KWKSFLKTFKSAKKTVLHTALKLISS-NH2 [listing 2 of 2 here]”: the Activity in [4] turned out to be 4. Further, the “Maximal concentration causing no hemolysis (MHC)” value in [6] is 62.5 µg/mL.

`CC[C@H](C)[C@H](NC(=O)[C@H](C)NC(=O)[C@H](CCCCN)NC(=O)[C@H](CC(C)C)NC(=O)[C@H](C)NC(=O)[C@@H](NC(=O)[C@H](Cc1cnc[nH]1)NC(=O)[C@H](CC(C)C)NC(=O)[C@@H](NC(=O)[C@@H](NC(=O)[C@H](CCCCN)NC(=O)[C@H](CCCCN)NC(=O)[C@H](C)NC(=O)[C@H](CO)NC(=O)[C@H](CCCCN)NC(=O)[C@H](Cc1ccccc1)NC(=O)[C@@H](NC(=O)[C@H](CCCCN)NC(=O)[C@H](CC(C)C)NC(=O)[C@H](Cc1ccccc1)NC(=O)[C@H](CO)NC(=O)[C@H](CCCCN)NC(=O)[C@H](Cc1c[nH]c2ccccc12)NC(=O)[C@H](CCCCN)NC(C)=O)[C@@H](C)O)[C@@H](C)O)C(C)C)[C@@H](C)O)C(=O)N[C@@H](CO)C(=O)N[C@@H](CO)C(N)=O`: the MIC in [1] turned out to be 7.8 µg/mL (≈ 2.61 µM); in data set [2] it was 62.5 µg/mL (≈ 20.9 µM); in data set [3] it was 125 µg/mL (≈ 41.8 µM); in data set [5], 250 µg/mL (≈ 83.6 µM); in [7], 31.3 µg/mL (≈ 10.5 µM); in [8] it was 31.3 µg/mL (≈ 10.5 µM). The Activity in data set [4] is given as 1; in [9], “Non-toxic”. For the same compound, in data set [6], the “Maximal concentration causing no hemolysis (MHC)” value came to 250 µg/mL.

These data come from ChEMBL document CHEMBL1145532, “Role of peptide hydrophobicity in the mechanism of action of alpha-helical antimicrobial peptides” (Antimicrob Agents Chemother, 2007).
